Tests used:
Type in all cases: functional
Rattus norvegicus [1] = species: Rattus norvegicus; experiment: Ability to induce [3H]5-HT release from prelabeled rat whole brain synaptosome preparations at 10e-6 M concentration
Outline: (§1)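 Rat whole brain homogenised in ice-cold 0.32 M sucrose. Synaptosomes were isolated on a 1.2/0.8 M sucrose step gradient, preincubated 5 min at 37 °C in oxygenated Krebs-Henseleit, then loaded 5 min with [3H]5-HT (10^-7 M). Filter-retained synaptosomes were washed and superfused at 0.5 mL/min. 1-min fractions were counted for 5 min before and 10 min after drug addition. Efflux rate constant K taken from semilog plots; means of 3-4 experiments.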

Rattus norvegicus [2] = species: Rattus norvegicus; experiment: Ability to induce [3H]5-HT release from prelabeled rat whole brain synaptosome preparations at 10e-7 M concentration; outline: as §1
Rattus norvegicus [3] = species: Rattus norvegicus; experiment: Ability to induce [3H]-5-HT release from prelabeled rat whole brain synaptosome preparations at 10e-5 M concentration; outline: as §1
Rattus norvegicus [4] = species: Rattus norvegicus; experiment: Ability to induce [3H]-5-HT release from prelabeled rat whole brain synaptosome preparations and the activity was determined as percent of total released
Rattus norvegicus [5] = species: Rattus norvegicus; experiment: Ability to induce [3H]5-HT release from prelabeled rat whole brain synaptosome preparations; Relative rate of release to that of control was determined; outline: as §1
Rattus norvegicus [6] = species: Rattus norvegicus; experiment: Ability to induce [3H]5-HT release from prelabeled rat whole brain synaptosome preparations and the K value was determined; outline: as §1
Rattus norvegicus [7] = species: Rattus norvegicus; experiment: Ability to induce [3H]5-HT release from prelabeled rat whole brain synaptosome preparations and the K value was determined at 10e-5 M; outline: as §1

CN[C@@H](C)Cc1ccc2c(c1)OCO2
K (Rattus norvegicus [1]): 2.84e+06 min⁻¹ | K (Rattus norvegicus [2]): 1.68e+06 min⁻¹ | K (Rattus norvegicus [3]): 2.62e+06 min⁻¹

COc1ccc(CC(C)(C)N)cc1
Total release (Rattus norvegicus [4]): 45% | Relative rate (Rattus norvegicus [5]): 1.06

CC(C)(N)Cc1ccc2c(c1)OCO2
Total release (Rattus norvegicus [4]): 45.2% | K (Rattus norvegicus [6]): 175 min⁻¹ | Relative rate (Rattus norvegicus [5]): 1.09

COc1ccc(C[C@@H](C)N)cc1
K (Rattus norvegicus [1]): 2.28e+06 min⁻¹ | K (Rattus norvegicus [2]): 1.39e+06 min⁻¹ | K (Rattus norvegicus [3]): 3.07e+06 min⁻¹

C[C@@H](N)Cc1ccc2c(c1)OCO2
K (Rattus norvegicus [1]): 2.02e+06 min⁻¹ | K (Rattus norvegicus [2]): 2.14e+06 min⁻¹ | K (Rattus norvegicus [3]): 3.21e+06 min⁻¹

CN[C@H](C)Cc1ccc2c(c1)OCO2
K (Rattus norvegicus [1]): 1.73e+06 min⁻¹ | K (Rattus norvegicus [2]): 1.49e+06 min⁻¹ | K (Rattus norvegicus [3]): 2.74e+06 min⁻¹

CNC(C)(C)Cc1ccc2c(c1)OCO2
Total release (Rattus norvegicus [4]): 44.3% | K (Rattus norvegicus [6]): 169 min⁻¹ | Relative rate (Rattus norvegicus [5]): 1.06

COc1ccc(CC(C)N)cc1 (single isomer, unassigned)
K (Rattus norvegicus [1]): 2.55e+06 min⁻¹ | Total release (Rattus norvegicus [4]): 57.8% | K (Rattus norvegicus [6]): 280 10e4min-1 | K (Rattus norvegicus [7]): 2.3e+06 min⁻¹ | Relative rate (Rattus norvegicus [5]): 1.76 | K (Rattus norvegicus [2]): 1.34e+06 min⁻¹

C[C@H](N)Cc1ccc2c(c1)OCO2
K (Rattus norvegicus [1]): 2.42e+06 min⁻¹ | K (Rattus norvegicus [2]): 1.78e+06 min⁻¹ | K (Rattus norvegicus [3]): 3.07e+06 min⁻¹

Source: ChEMBL document CHEMBL1122159, “Effects of certain hallucinogenic amphetamine analogues on the release of [3H]serotonin from rat brain synaptosomes” (J Med Chem, 1982)
